Results on 17 compounds are retold here after ChEMBL document CHEMBL5247577, “Improved Selective Class I HDAC and Novel Selective HDAC3 Inhibitors: Beyond Hydroxamic Acids and Benzamides” (ACS Med Chem Lett, 2019).

Data set [1] has as its target Voltage-gated inwardly rectifying potassium channel KCNH2 (Homo sapiens, UniProt Q12809). Put plainly: Inhibition of hERG potassium channel incubated for 4 hrs by fluorescence polarization assay. It is filed as toxicity.
For a further data set, the target named is Histone deacetylase. Nature of the data set: Inhibition of HDAC in human HeLa cells using FLUOR DE LYS-SIRT1 as fluorogenic substrate incubated for 4 hrs by spectrophotometer based analysis. Format: cell-based.
A further data set addresses Histone deacetylase 1 (Homo sapiens, UniProt Q13547). Put plainly: Inhibition of human recombinant his tagged HDAC1 expressed in baculovirus expression system using FLUOR DE LYS-SIRT1 as fluorogenic substrate preincubated for 10 mins followed by substrate addition and measured after 1 hr by spectrophotometer based analysis.
A further data set addresses Histone deacetylase 3 (Homo sapiens, UniProt O15379). Nature of the data set: Inhibition of human HDAC3 expressed in baculovirus infected insect cells using FLUOR DE LYS-SIRT1 as fluorogenic substrate preincubated for 10 mins followed by substrate addition and measured after 1 hr by spectrophotometer based analysis.
Another data set has as its target Histone deacetylase 2 (Homo sapiens, UniProt Q92769). Nature of the data set: Inhibition of human HDAC2.
A short description of data set [2]: AUC in NMRI mouse plasma at 5 to 20 mg/kg, po by LC/MS/MS analysis. The note with it: NMRI, plasma, dose 5-20 mg/kg, read-out: AUC. It is filed as ADME, organism-based. Set-up: route po. In a few lines:
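Compound given orally as its tartrate salt at 20 mg/kg in mouse, 10 mg/kg in rat and 5 mg/kg in minipig.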

The nature of data set [3]: Metabolic stability in human hepatocyte assessed as half life. It is filed as ADME, cell-based. Particulars: hepatocytes.
A short description of data set [4]: Metabolic stability in mouse plasma assessed as half life. Format: ADME, cell-free.
A short description of data set [5]: Metabolic stability in mouse hepatocyte assessed as half life. Format: ADME, cell-based. The note with it: hepatocytes.
Data set [6] can be described thus: Metabolic stability in human plasma assessed as half life. It is filed as ADME, cell-free.

Voltage-gated inwardly rectifying potassium channel KCNH2, sequence (Q12809 whole entry): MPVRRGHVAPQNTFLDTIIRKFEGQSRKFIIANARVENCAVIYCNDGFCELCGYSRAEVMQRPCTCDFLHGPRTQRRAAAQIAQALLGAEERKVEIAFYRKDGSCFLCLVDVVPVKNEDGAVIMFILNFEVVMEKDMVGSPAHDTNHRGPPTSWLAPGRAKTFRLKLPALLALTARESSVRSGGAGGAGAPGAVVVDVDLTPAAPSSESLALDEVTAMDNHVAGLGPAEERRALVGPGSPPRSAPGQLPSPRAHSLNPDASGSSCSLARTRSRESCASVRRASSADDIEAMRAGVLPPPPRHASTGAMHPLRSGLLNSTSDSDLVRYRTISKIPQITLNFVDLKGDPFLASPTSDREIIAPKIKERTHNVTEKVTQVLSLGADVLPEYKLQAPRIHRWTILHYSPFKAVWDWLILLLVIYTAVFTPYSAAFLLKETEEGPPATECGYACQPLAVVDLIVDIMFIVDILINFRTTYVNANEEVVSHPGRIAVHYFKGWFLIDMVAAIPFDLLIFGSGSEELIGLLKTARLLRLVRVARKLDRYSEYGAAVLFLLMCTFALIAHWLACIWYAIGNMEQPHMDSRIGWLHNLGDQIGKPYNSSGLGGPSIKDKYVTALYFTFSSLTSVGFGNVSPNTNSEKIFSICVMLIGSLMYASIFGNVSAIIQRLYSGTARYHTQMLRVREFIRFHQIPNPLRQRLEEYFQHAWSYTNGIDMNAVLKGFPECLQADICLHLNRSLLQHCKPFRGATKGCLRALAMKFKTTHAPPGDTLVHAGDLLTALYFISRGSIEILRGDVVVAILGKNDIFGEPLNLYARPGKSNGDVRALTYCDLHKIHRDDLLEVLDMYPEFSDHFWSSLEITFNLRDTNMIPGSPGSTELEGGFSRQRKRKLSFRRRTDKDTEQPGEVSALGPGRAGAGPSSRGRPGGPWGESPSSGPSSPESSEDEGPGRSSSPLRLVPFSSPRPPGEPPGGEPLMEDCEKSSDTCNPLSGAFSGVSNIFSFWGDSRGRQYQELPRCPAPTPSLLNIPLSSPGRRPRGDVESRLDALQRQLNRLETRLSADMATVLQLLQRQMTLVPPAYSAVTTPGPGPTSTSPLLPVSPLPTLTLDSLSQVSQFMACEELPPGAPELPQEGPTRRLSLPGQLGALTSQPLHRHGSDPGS
Histone deacetylase 1, sequence (Q13547 whole entry): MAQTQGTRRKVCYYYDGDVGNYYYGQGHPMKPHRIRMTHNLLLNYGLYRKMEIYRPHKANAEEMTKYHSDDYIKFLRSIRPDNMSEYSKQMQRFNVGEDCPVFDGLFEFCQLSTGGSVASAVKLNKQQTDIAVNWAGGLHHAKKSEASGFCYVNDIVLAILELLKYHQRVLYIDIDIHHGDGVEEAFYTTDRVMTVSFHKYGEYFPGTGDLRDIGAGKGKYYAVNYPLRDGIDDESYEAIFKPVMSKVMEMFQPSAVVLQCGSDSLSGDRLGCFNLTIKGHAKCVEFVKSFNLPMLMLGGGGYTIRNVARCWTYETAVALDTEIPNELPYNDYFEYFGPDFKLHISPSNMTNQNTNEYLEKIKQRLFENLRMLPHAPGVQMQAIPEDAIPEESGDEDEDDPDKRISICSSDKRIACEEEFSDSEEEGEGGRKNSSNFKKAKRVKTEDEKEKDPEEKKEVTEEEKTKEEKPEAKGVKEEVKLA
Histone deacetylase 3, sequence (O15379 whole entry): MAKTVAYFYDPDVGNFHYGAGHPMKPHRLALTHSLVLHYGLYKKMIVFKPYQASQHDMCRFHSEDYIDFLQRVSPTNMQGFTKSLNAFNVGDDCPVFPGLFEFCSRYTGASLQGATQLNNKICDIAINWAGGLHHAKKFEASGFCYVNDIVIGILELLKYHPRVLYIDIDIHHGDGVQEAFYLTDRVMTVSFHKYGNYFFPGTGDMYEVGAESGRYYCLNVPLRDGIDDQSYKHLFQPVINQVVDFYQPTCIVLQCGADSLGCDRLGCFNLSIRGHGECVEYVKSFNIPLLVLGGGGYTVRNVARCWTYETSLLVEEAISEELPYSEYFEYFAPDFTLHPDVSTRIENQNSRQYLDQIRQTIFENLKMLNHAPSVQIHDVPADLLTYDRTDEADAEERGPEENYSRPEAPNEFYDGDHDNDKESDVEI
Histone deacetylase 2, sequence (Q92769 whole entry): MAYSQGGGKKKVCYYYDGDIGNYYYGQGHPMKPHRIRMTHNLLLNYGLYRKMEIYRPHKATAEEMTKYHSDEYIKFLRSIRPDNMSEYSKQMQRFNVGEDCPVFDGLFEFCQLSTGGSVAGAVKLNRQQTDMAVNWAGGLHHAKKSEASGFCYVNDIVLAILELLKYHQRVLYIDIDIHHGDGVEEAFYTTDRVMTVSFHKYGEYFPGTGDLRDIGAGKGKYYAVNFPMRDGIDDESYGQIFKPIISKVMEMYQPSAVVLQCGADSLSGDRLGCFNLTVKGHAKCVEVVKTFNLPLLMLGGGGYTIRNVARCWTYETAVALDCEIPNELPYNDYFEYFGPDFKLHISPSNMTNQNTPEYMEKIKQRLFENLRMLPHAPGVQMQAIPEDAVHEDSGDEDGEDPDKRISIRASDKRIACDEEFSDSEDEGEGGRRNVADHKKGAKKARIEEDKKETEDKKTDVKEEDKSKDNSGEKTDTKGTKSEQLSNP

On to `CCC(=O)CCCCC[C@H](NC(=O)C(=O)N1CCOCC1)c1ncc(-c2cc3ccccc3nc2OC)o1`, for which the figures for the IC50 (in data set [1]; on Histone deacetylase 1) were more than 30 µM and 0.0305 µM, respectively. The compound further came in with a 50% effective concentration (EC50) on Histone deacetylase of 0.61 µM.
With `CCC(=O)CCCCC[C@H](NC(=O)C1CN(C)C1)c1ncc(-c2cc3ccccc3[nH]c2=O)o1`, the figures for the half-maximal inhibitory concentration (IC50) (in [1]; on Histone deacetylase 1) were more than 30 µM and 0.0021 µM, respectively. Besides, the EC50 on Histone deacetylase amounted to 0.094 µM.
As for `CNC(=O)CCCCC[C@H](NC(=O)CCc1c[nH]c2ccccc12)c1ncc(-c2ccc(CN(C)C)cc2)[nH]1`, at Histone deacetylase 1, the IC50 came out at 1.37 µM.
The compound `CCC(=O)CCCCC[C@H](NC(=O)C1CN(C)C1)c1ncc(-c2ccc3ccccc3c2)o1` yielded an EC50 on Histone deacetylase of 0.873 µM. For the same compound, the IC50 at Histone deacetylase 1 was 0.0122 µM.
In the case of `CNC(=O)CCCCC[C@H](NC(=O)CCc1c[nH]c2ccccc12)c1ncc(-c2ccc(-n3cccn3)cc2)[nH]1`, at Histone deacetylase 1, the concentration for half-maximal inhibition (IC50) came to 0.86 µM.
Regarding `CCC(=O)CCCCC[C@H](NC(=O)C1CNC(=O)C1)c1ncc(-c2cc3ccccc3nc2OC)o1` (some centres not stated), the values for the IC50 (in data set [1]; at Histone deacetylase 1) were more than 30 µM and 0.0032 µM, respectively. This compound came in with an EC50 at Histone deacetylase of 0.208 µM.
With `CCC(=O)CCCCC[C@H](NC(=O)C(C)(C)N(C)C)c1ncc(-c2cc3ccccc3nc2OC)o1`, the values for the IC50 against Histone deacetylase 3, against Histone deacetylase 2 and at Histone deacetylase 1 were less than 0.0035 µM, less than 0.0035 µM and 0.0035 µM, respectively. This compound came in with a concentration giving a half-maximal response (EC50) at Histone deacetylase of 0.015 µM.
On to `CNC(=O)CCCCC[C@H](NC(=O)c1cncs1)c1ncc(-c2ccc3ccccc3c2)[nH]1`, for which, on Histone deacetylase 1, the 50% inhibitory concentration (IC50) was 0.325 µM.
`CCC(=O)CCCCC[C@H](NC(=O)C12CCN(CC1)CC2)c1ncc(-c2cc3ccccc3nc2OC)o1`: the IC50 is 0.19 µM in [1], less than 0.0035 µM on Histone deacetylase 3, less than 0.0035 µM against Histone deacetylase 2 and 0.0016 µM at Histone deacetylase 1. The same compound returned an EC50 at Histone deacetylase of 0.043 µM.
Turning to `CCC(=O)CCCCC[C@H](NC(=O)C1CN(C)C1)c1ncc(-c2cc3ccccc3nc2OC)[nH]1`, the IC50 in data set [1] was determined as 3 µM. For the same compound, in data set [2], the AUC turned out to be 900 nM·h.
In turn, `CCC(=O)CCCCC[C@H](NC(=O)C1CN(C)C1)c1ncc(-c2ccc3ccccc3c2)[nH]1` gave an EC50 at Histone deacetylase of 0.125 µM. For the same compound, the IC50 on Histone deacetylase 1 was determined as 0.0015 µM.
As for `CCC(=O)CCCCC[C@H](NC(=O)C1(F)CN(C)C1)c1ncc(-c2cc3ccccc3nc2OC)o1`, the values for the IC50 (in data set [1]; on Histone deacetylase 1) were 13.6 µM and 0.017 µM, respectively. This compound also showed an EC50 on Histone deacetylase of 0.43 µM.
In the case of `CNC(=O)CCCCC[C@H](NC(=O)c1cncs1)c1ncc(-c2ccc(CN(C)C)cc2)[nH]1`, the half-maximal inhibitory concentration (IC50) on Histone deacetylase 1 amounted to 6.07 µM.
Regarding `CCC(=O)CCCCC[C@H](NC(=O)Cc1c(C)[nH]c2ccc(OC)cc12)c1ncc(-c2ccc3ccccc3c2)o1`, the half-maximal effective concentration (EC50) on Histone deacetylase came out at 0.412 µM. In addition, the IC50 on Histone deacetylase 1 was found to be 0.0196 µM.
As to `CCC(=O)CCCCC[C@H](NC(=O)Cn1ccnn1)c1ncc(-c2cc3ccccc3nc2OC)o1`, the IC50 in [1] is more than 30 µM; at Histone deacetylase 1 it was 0.003 µM. The same compound showed a half-maximal effective concentration (EC50) at Histone deacetylase of 0.138 µM.
Consider `CNC(=O)CCCCC[C@H](NC(=O)Cn1ccc2cc(C#N)ccc21)c1ncc(-c2ccc(CN(C)C)cc2)[nH]1`, for which the half-life in data set [3], in [4], in data set [5] and in data set [6] was more than 4 h throughout.
Turning to `CCC(=O)CCCCC[C@H](NC(=O)Cc1c(C)[nH]c2ccc(OC)cc12)c1ncc(-c2ccc3ccccc3c2)[nH]1`, the EC50 at Histone deacetylase worked out at 0.044 µM. The concentration for half-maximal inhibition (IC50) on Histone deacetylase 1 was 0.0032 µM.
